F508del corr = correctors of CFTR F508del function in bronchial epithelial cells; 350,000 tested, 0.36% active; activity (quench increase), % at 7.58 µM; CFBE cells, YFP halide quenching; stimulated with forskolin plus potentiator P3; % fluorescence drop versus neutral controls;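 active = mean added fluorescence quench of at least 8% versus neutral control, with both replicates also reaching 8%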;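 also: cells transiently co-express mutant CFTR-F508del with the halide-sensitive YFP; corrector assay measuring rescue of mutant channel to the surface after 24 h compound exposure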
FGF22 binding = shifts melting point of recombinant human FGF22; Q9HCT0; recombinant FGF22 thermal shift, SYPRO orange fluorescence; percent of sucrose octasulfate shift, DMSO zero; activity (Tm shift, normalised), % at 9.99 µM; 340,000 tested, 1.5% active; AID 651658;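 active = mean Tm shift, scaled 0 neutral to 100 positive control, at about 1.3% or above, every replicate too, limit read from the data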
HIV Env fusion = HIV envelope-mediated fusion inhibition | HeLa-JRFL Env/CEM21 cell fusion, luciferase | inhibition, % at 12.3 µM | 360,000 tested, 1.1% active;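 active = mean replicate inhibition score of at least 50 and every replicate individually at or above 50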;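 also: 0% = plate neutral controls and 100% = maraviroc near 300 nM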
S100A4 MyoIIA = inhibitors of human S100A4 binding to myosin IIA peptide; inhibition, % at 10.7 µM; S100A4/TAMRA-MyoIIA peptide fluorescence polarization; 360,000 tested, 0.14% active;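 active = mean inhibition of at least 70% across replicates, with every replicate also reaching that level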
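Assay system: human S100A4 monomer with TAMRA-labelled myosin IIA peptide / Buffer or medium: Calcium-containing HEPES buffer, pH 7.2 / Reagent: TAMRA-labelled myosin IIA heavy-chain peptide probe, 5 nM / Compound: one dose per compound / Timing: polarization read 5 min after assay mix addition, stable 5–60 min / Benchmarks: neutral control DMSO, positive control TFP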
E-sel inducer = induces E-selectin expression in human endothelial cells; P16581; HUVEC E-selectin immunofluorescence imaging; normalized: neutral wells 0, TNF-alpha wells 100; activation, % at 7.58 µM; 260,000 tested, 0.37% active; AID 686992;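 active = mean E-selectin-positive cell signal at least 10% of the positive control, reached in at least 60% of replicates, without over 20% cell loss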
Target sequence (P16581 whole entry, looked up): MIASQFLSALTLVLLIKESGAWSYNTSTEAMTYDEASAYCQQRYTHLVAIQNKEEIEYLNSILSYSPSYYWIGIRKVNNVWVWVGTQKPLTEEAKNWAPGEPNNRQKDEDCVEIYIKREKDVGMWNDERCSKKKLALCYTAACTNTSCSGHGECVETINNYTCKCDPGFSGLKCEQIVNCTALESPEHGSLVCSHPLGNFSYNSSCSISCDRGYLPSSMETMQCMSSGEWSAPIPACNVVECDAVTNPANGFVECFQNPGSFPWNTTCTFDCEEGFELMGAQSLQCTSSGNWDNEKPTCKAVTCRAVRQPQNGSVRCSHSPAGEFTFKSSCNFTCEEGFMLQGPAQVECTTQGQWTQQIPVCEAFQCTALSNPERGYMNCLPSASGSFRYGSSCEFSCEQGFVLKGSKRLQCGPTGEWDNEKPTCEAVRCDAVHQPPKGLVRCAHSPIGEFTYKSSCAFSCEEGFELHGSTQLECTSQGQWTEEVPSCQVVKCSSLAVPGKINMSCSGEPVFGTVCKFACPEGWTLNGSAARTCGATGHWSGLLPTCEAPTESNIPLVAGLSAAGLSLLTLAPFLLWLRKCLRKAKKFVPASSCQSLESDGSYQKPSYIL
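Read-out: % PE-positive cells | Test system: HUVEC | Doses: One compound dose added by pin transfer | Buffer or medium: EGM-2 over gelatin coat | Signal: Immunofluorescence imaging | Benchmarks: TNF-alpha, DMSO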
The depositor's hits bear a star; ! = not confirmed by another sample; [ ] = remark or other dose. This is a sample that favours compounds with a hit; in the whole collection about 2.7% have one here.

How did COc1c(F)cc2[nH]c3c(c2c1F)CCNC3=O do in these assays?
F508del corr: 0; FGF22 binding: 0; HIV Env fusion: 65*; S100A4 MyoIIA: -4; E-sel inducer: 0

Results for COc1ccc(C(NC(=O)C2C3C=CC(C3)C2C(=O)O)c2ccccc2)cc1 (configuration not stated) ?
F508del corr: -1; FGF22 binding: 52*; HIV Env fusion: 11; S100A4 MyoIIA: 4

How did COc1ccc(NC(=O)N(C)C[C@H]2Oc3ccc(N(C)C)cc3C(=O)N([C@@H](C)CO)C[C@@H]2C)cc1 do in these assays?
F508del corr: 0; HIV Env fusion: 3[16.7 µM]; S100A4 MyoIIA: 103*; E-sel inducer: 0

How did CO[C@H]1CN(C)C(=O)c2cc(NC(=O)NC(C)C)ccc2OC[C@H](C)N(C)C[C@H]1C do in these assays?
F508del corr: 1; FGF22 binding: 0; S100A4 MyoIIA: -3; E-sel inducer: 0

How did C[C@H]1COC[C@@H](C/C=C/c2ccccc2)N1c1ccccc1 do in these assays?
F508del corr: 1; FGF22 binding: 43*; HIV Env fusion: 10; S100A4 MyoIIA: -6; E-sel inducer: 0

How did CC(C)NC(=O)N(C)C[C@@H]1Oc2c(NC(=O)c3ccc(-c4nccs4)cc3)cccc2C(=O)N([C@@H](C)CO)C[C@@H]1C do in these assays?
F508del corr: 6; FGF22 binding: 0; HIV Env fusion: 14[16.7 µM]; S100A4 MyoIIA: 0; E-sel inducer: 81*

Results for C[C@H](CO)N1C[C@H](C)[C@H](CN(C)C(=O)NC2CCCCC2)OCCCC[C@H](C)Oc2ccc(NS(C)(=O)=O)cc2C1=O ?
F508del corr: 2; FGF22 binding: 0; HIV Env fusion: -13[16.7 µM]

Results for CC(NC(=O)Nc1ccc(Cl)cc1)C1CCCO1 (configuration not stated) ?
F508del corr: 0; FGF22 binding: 43*; HIV Env fusion: 2; S100A4 MyoIIA: -3

Results for O=C(Cc1cccs1)N1CCCC(c2nc3c(nnn3Cc3ccccc3Cl)c(=O)[nH]2)C1 (configuration not stated) ?
HIV Env fusion: 18

What do the screens show for `CNC[C@@H]1Oc2ccc(NC(=O)Nc3c(C)noc3C)cc2CC(=O)N([C@@H](C)CO)C[C@H]1C`?
F508del corr: -2; HIV Env fusion: -11[16.7 µM]; E-sel inducer: 0

How did COc1ccc(C(=O)Nc2ccc(S(=O)(=O)NC(C)=O)cc2)cc1 do in these assays?
HIV Env fusion: -18

How did COc1ccc(Cl)cc1NC(=S)N1CCN(C(=O)C2CCCO2)CC1 (configuration not stated) do in these assays?
F508del corr: -1; FGF22 binding: 0; HIV Env fusion: 0; S100A4 MyoIIA: -5

Results for CCc1ccccc1NC(=S)NC1CC2CCC(C1)N2Cc1ccco1 (configuration not stated) ?
F508del corr: -3; FGF22 binding: 0; S100A4 MyoIIA: 3

How did CCCC[C@@H]1C=C(C(=O)O)[C@H](c2ccc3c(c2)OCO3)N1S(=O)(=O)c1ccc(C)cc1 do in these assays?
F508del corr: 0; FGF22 binding: 1.8*; HIV Env fusion: 1; S100A4 MyoIIA: 10; E-sel inducer: 0

How did Cc1cc(C(=O)Nc2cccc3c2O[C@@H](CN(C)C(=O)NC(C)C)[C@@H](C)CN([C@@H](C)CO)C3=O)n(C)n1 do in these assays?
F508del corr: -2; FGF22 binding: 0; S100A4 MyoIIA: 7; E-sel inducer: 0

What do the screens show for `O=C1C(=O)c2cccnc2-c2ncccc21`?
F508del corr: 0; FGF22 binding: 0; HIV Env fusion: 60*; S100A4 MyoIIA: -2; E-sel inducer: 0

How did Cc1ccc(S(=O)(=O)N(C)C[C@@H]2Oc3c(NC(=O)C4CCCCC4)cccc3C(=O)N([C@H](C)CO)C[C@@H]2C)cc1 do in these assays?
F508del corr: -2; FGF22 binding: -1; HIV Env fusion: -28[16.7 µM]; S100A4 MyoIIA: 109*

Results for C[C@@H]1CN([C@H](C)CO)C(=O)c2cccc(NC(=O)C3CCCCC3)c2O[C@H]1CN(C)Cc1ccccc1 ?
F508del corr: 0; FGF22 binding: 1; HIV Env fusion: 74*[16.7 µM]; S100A4 MyoIIA: 2; E-sel inducer: 0

How did O=C(Cc1ccncc1)NCC[C@H]1CC[C@@H](NC(=O)C2CCC2)[C@@H](CO)O1 do in these assays?
F508del corr: 1; FGF22 binding: 0; HIV Env fusion: -7[16.7 µM]; S100A4 MyoIIA: 13; E-sel inducer: 1
